Experimental data taken from ChEMBL document CHEMBL1155097, “T-type Ca2+ channel blockers suppress the growth of human cancer cells” (Bioorg Med Chem Lett, 2008).

Experiments:
[1] = tested on: HT-29; assay: Growth inhibition of human HT29 cells after 72 hrs by SRB assay; format: functional; details: HT-29, 72 h
Method in brief: (§1)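 Cells seeded in 96-well plates, in exponential growth at time of sample addition; various concentrations added in triplicate, 37 °C, 5% CO2, 72 h. Fixed with formalin 30 min at room temperature, tap-water washed, stained with 0.4% SRB 30 min, washed with 1% acetic acid, dye solubilized in 10 mM unbuffered Tris base; OD at 520 nm. GI50 from dose–response curve, three independent experiments.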

[2] = tested on: A549; assay: Growth inhibition of human A549 cells after 72 hrs by SRB assay; format: functional; details: A549, 72 h; method in brief: as §1
[3] = tested on: SK-MEL-2; assay: Growth inhibition of human SK-MEL-2 cells after 72 hrs by SRB assay; format: functional; details: SK-MEL-2, 72 h; method in brief: as §1
[4] = tested on: SK-OV-3; assay: Growth inhibition of human SKOV3 cells after 72 hrs by SRB assay; format: functional; details: SK-OV-3, 72 h; method in brief: as §1
[5] = tested on: DU-145; assay: Growth inhibition of human DU145 cells after 72 hrs by SRB assay; format: functional; details: DU-145, 72 h; method in brief: as §1
[6] = tested on: Mus musculus; assay: Acute toxicity in ICR CD1 mouse assessed as mortality at 1000 mg/kg, po after 5 days; format: organism-based; design: dose 1000 mg/kg, route oral; details: in vivo, 120 h
Method in brief: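 Single oral dose given as a corn oil mixture to two CD-1 (ICR) mice, with mortality monitored over 5 days.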

[7] = molecular target: Voltage-dependent T-type calcium channel subunit alpha-1G (Homo sapiens, UniProt O43497); assay: Inhibition of T-type calcium channel Cav3.1 alpha1G expressed in HEK293 cells by whole cell patch-clamp method; format: cell-based
Voltage-dependent T-type calcium channel subunit alpha-1G, sequence (O43497 whole entry): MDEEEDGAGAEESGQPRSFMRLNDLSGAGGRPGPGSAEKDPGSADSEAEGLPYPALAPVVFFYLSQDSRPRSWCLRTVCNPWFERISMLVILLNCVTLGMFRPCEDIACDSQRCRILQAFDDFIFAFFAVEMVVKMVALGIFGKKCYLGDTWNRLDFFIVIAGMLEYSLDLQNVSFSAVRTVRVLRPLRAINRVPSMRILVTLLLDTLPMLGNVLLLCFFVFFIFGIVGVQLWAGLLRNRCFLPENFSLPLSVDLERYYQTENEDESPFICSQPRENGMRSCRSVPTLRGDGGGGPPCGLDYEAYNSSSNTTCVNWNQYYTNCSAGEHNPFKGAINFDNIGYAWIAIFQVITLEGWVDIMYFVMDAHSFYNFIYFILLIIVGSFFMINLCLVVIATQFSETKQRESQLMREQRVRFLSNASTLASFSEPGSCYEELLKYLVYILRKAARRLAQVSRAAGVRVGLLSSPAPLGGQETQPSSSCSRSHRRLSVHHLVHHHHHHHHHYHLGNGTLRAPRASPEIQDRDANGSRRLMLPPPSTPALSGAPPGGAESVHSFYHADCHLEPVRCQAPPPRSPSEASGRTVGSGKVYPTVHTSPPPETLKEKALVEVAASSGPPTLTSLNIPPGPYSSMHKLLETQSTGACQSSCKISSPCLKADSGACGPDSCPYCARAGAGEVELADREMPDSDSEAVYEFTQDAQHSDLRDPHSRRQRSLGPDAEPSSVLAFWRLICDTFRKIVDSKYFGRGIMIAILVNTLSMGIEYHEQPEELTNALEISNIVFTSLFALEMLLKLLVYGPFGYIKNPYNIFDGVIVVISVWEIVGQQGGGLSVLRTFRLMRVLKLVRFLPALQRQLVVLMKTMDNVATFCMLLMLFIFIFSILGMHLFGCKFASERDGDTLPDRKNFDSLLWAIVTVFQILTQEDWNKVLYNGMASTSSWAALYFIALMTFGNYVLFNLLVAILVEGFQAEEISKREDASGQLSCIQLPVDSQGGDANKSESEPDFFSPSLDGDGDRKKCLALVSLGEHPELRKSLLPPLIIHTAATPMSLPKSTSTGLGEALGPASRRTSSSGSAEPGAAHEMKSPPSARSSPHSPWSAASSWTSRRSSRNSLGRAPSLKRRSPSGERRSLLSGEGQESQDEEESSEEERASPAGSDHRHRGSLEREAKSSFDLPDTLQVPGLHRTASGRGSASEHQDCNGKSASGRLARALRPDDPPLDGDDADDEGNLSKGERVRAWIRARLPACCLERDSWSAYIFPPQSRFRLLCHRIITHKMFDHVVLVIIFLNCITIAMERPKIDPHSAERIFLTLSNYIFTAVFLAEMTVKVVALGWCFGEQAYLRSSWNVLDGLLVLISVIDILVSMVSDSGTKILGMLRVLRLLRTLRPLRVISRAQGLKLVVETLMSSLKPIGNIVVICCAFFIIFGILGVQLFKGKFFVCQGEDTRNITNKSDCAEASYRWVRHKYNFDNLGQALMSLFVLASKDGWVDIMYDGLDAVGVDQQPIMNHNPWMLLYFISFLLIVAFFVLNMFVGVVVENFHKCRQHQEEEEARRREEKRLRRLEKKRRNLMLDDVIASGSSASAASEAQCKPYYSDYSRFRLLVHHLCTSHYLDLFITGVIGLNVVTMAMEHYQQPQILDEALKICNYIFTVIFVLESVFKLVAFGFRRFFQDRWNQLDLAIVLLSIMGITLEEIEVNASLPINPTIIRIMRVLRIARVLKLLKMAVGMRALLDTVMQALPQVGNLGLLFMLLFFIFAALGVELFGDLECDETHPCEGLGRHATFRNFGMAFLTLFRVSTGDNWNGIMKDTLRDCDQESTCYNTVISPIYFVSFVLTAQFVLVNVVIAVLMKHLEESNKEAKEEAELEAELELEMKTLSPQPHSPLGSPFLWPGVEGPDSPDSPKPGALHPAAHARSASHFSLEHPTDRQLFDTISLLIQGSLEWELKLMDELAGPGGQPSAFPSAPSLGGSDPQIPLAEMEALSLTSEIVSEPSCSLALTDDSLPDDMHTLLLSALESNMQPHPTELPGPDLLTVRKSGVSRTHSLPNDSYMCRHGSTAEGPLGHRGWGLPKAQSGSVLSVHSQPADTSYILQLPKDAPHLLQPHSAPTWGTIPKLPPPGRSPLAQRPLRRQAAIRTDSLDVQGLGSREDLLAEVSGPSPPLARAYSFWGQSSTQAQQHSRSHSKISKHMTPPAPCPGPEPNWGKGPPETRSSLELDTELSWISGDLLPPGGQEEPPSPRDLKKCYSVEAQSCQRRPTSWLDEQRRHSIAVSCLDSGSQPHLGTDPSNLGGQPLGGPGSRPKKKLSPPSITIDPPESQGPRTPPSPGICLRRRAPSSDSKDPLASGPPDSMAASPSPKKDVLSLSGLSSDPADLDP
Method in brief: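 HEK293 stably coexpressing Cav3.1 (alpha1G) and Kir2.1; whole-cell recording, 3–4 MΩ electrodes. Internal (mM): 130 KCl, 11 EGTA, 5 Mg-ATP, 10 HEPES, pH 7.4. External (mM): 140 NaCl, 2 CaCl2, 10 HEPES, 10 glucose, pH 7.4. Currents evoked every 15 s by 50 ms step from −100 to −30 mV. IC50 for peak-current inhibition fitted from dose–response curves, three independent experiments.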

GI50 [1] [nM]	GI50 [2] [nM]	GI50 [3] [nM]	GI50 [4] [nM]	GI50 [5] [nM]	IC50 [7] [nM]	Compound	Activity [6]
28300	> 100000	44000	> 100000	> 100000	380	CN(C)C1=Nc2ccccc2C(CC(=O)NCc2ccc(N)cc2)N1c1ccccc1 (stereo unspecified)	
13900	24500	17000	26100	17200	1040	CCN1C(N2CCCCC2)=Nc2ccccc2C1CC(=O)NCc1ccc(NS(=O)(=O)c2ccc(F)cc2)cc1 (stereo unspecified)	
3180	7740	2020	7180	4260	570	CC(C)(C)OC(=O)NCCCCCNC1=Nc2ccccc2C(CC(=O)NCc2ccccc2)N1c1ccccc1 (stereo unspecified)	
1670	1830	1480	1610	1640		CC(C)(C)OC(=O)NCCCCCNC1=Nc2ccccc2C(CC(=O)NCc2ccccc2)N1c1ccc(-c2ccccc2)cc1 (stereo unspecified)	

The next lines start with the compound.

Compound	GI50 [1] [nM]	GI50 [2] [nM]	GI50 [3] [nM]	GI50 [4] [nM]	GI50 [5] [nM]	IC50 [7] [nM]	Activity [6]
COC(=O)CC1c2ccccc2N=C(Nc2ccc(-c3ccccc3)cc2)N1CCCCCN (stereo unspecified)	1080	2900	1800	3990	4090		
COC(=O)CC1c2ccccc2N=C(NCCCCCNC(=O)OC(C)(C)C)N1c1ccc(-c2ccccc2)cc1 (stereo unspecified)	2080	3830	4310	4610	3830		
CN(CCCCCN1CCCC1)C1=Nc2ccccc2C(CC(=O)NCc2ccccc2)N1c1ccc(-c2ccccc2)cc1 (stereo unspecified)	610	870	690	2760	2490		
O=C(CC1c2ccccc2N=C(N2CCCCC2)N1c1ccccc1)NCc1ccc(NS(=O)(=O)c2ccc(F)cc2)cc1 (stereo unspecified)	1710	1930	1730	1950	1710		
CC(C)(C)OC(=O)NCCCCCN1C(Nc2ccc(-c3ccccc3)cc2)=Nc2ccccc2C1CC(=O)NCc1ccccc1 (stereo unspecified)	1700	1870	1590	2010	1790		
CN(C)CCCCCN(C)C1=Nc2ccccc2C(CC(=O)NCc2ccccc2)N1c1ccc(-c2ccccc2)cc1 (stereo unspecified)	40	170	480	660	190		Non-toxic
COC(=O)CC1c2ccccc2N=C(N(C)CCCCCN(C)C)N1c1ccc(-c2ccccc2)cc1 (stereo unspecified)	520	1770	1910	1950	1780		
CN(C)C1=Nc2ccccc2C(CC(=O)NCc2ccc([N+](=O)[O-])cc2)N1c1ccccc1 (stereo unspecified)	22300	> 100000	31600	> 100000	> 100000	350	
Cc1ccc(S(=O)(=O)Nc2ccc(CNC(=O)CC3c4ccccc4N=C(N(C)C)N3c3ccccc3)cc2)cc1 (stereo unspecified)	3150	14300	8530	15600	6520	630	
COc1cccc2c1C(=O)c1c(O)c3c(c(O)c1C2=O)C[C@@](O)(C(=O)CO)C[C@@H]3O[C@H]1C[C@H](N)[C@H](O)[C@H](C)O1 (stereo in doubt) [DOXORUBICIN]	210	160	110	120	60		
